B1: Cytochrome P450 3A5 (Homo sapiens) (protein)
chain: MDLIPNLAVETWLLLAVSLVLLYLYGTRTHGLFKRLGIPGPTPLPLLGNVLSYRQGLWKFDTECYKKYGKMWGTYEGQLPVLAITDPDVIRTVLVKECYSVFTNRRSLGPVGFMKSAISLAEDEEWKRIRSLLSPTFTSGKLKEMFPIIAQYGDVLVRNLRREAEKGKPVTLKDIFGAYSMDVITGTSFGVNIDSLNNPQDPFVESTKKFLKFGFLDPLFLSIILFPFLTPVFEALNVSLFPKDTINFLSKSVNRMKKSRLNDKQKHRLDFLQLMIDSQNSKETESHKALSDLELAAQSIIFIFAGYETTSSVLSFTLYELATHPDVQQKLQKEIDAVLPNKAPPTYDAVVQMEYLDMVVNETLRLFPVAIRLERTCKKDVEINGVFIPKGSMVVIPTYALHHDPKYWTEPEEFRPERFSKKKDSIDPYIYTPFGTGPRNCIGMRFALMNMKLALIRVLQNFSFKPCKETQIPLKLDTQGLLQPEKPIVLKVDSRDGTLSGE

Columns and labels:
[1] = molecular target: T1, Cytochrome P450 3A4 (Homo sapiens, UniProt P08684); assay: Substrate activity at CYP3A4 (unknown origin) assessed as enzyme-mediated compound turnover assessed per pmol protein at 10 uM; assay type: ADME
[2] = molecular target: T2, Cytochrome P450 3A5 (Homo sapiens, UniProt P20815); assay: Substrate activity at CYP3A5 (unknown origin) assessed as enzyme-mediated compound turnover assessed per pmol protein at 10 uM; assay type: ADME
[3] = Substrate activity at CYP450 in human liver microsomes with NADPH-generating system assessed as CYP-mediated benzoic acid (6R,7S)-2,6,10-trihydroxy-1,3,11,12-tetramethoxy-6,7-dimethyl-5,6,7,8-tetrahydro-dibenzo[a,c]cycloocten-5-yl ester formation at 5 uM after 25 mins in presence of CYP inhibitor ABT; assay type: ADME
Method in brief: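 Substrate at 5 μM in pooled HLM (0.2 mg protein/mL) with NADPH-generating system in 100 mM phosphate pH 7.4, 37 °C, with or without inhibitor: ketoconazole 1 μM for CYP3A. CYP3cide 1 μM and ABT 500 μM were preincubated with NADPH-generating system at 37 °C for 25 min. Metabolite quantified by UFLC-DAD. Three experiments in duplicate.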

[4] = molecular target: Cytochrome P450 3A4 (Homo sapiens, UniProt P08684, L210F); assay: Substrate activity at full length CYP3A4 L210F mutant (unknown origin) expressed in […] assessed as enzyme-mediated benzoic acid (6R,7S)-2,6,10-trihydroxy-1,3,11,12-tetramethoxy-6,7-dimethyl-5,6,7,8-tetrahydro-dibenzo[a,c]cycloocten-5-yl ester formation after 60 mins in presence of NADPH by UFLC-DAD analysis wild type CYP3A4; assay type: cell-based; details: 1 h
Method in brief: (§1)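 Full-length CYP3A4/CYP3A5 cDNA mutants transfected into COS-7 cells (4 μg plasmid per well). After 24 h, cells were sonicated and S9 fractions prepared (9000g supernatant). Incubation: 5 mg/mL S9 and 50 μM substrate in 100 mM potassium phosphate pH 7.4 with NADPH-generating system, 37 °C, 60 min. Stopped with methanol, metabolite quantified by UFLC-DAD.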

[5] = Intrinsic clearance in human liver microsomes assessed per mg liver microsome; assay type: ADME
Method in brief: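 HLM at 0.4 mg/mL, 20 min at 37 °C, in 100 mM potassium phosphate pH 7.4 with NADPH-generating system (1 mM NADP+, 10 mM glucose-6-phosphate, 1 unit/mL G6PDH, 4 mM MgCl2). Substrate at 2–200 μM, 1% methanol. Km and Vmax from nonlinear regression. CLint = Vmax/Km. Three experiments in duplicate, mean ± SD.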

[6] = molecular target: T2, Cytochrome P450 3A5; assay: Substrate activity at CYP3A5 in human liver microsomes assessed as enzyme-mediated benzoic acid (6R,7S)-2,6,10-trihydroxy-1,3,11,12-tetramethoxy-6,7-dimethyl-5,6,7,8-tetrahydro-dibenzo[a,c]cycloocten-5-yl ester formation at 5 uM by LC-MS/MS analysis; assay type: ADME
[7] = molecular target: T2, Cytochrome P450 3A5; assay: Substrate activity at CYP3A5 in human HepG2 cell s9 fractions assessed as enzyme-mediated benzoic acid (6R,7S)-2,6,10-trihydroxy-1,3,11,12-tetramethoxy-6,7-dimethyl-5,6,7,8-tetrahydro-dibenzo[a,c]cycloocten-5-yl ester formation at 50 uM after 60 mins by LC-MS/MS analysis; assay type: ADME, S9 Fraction; details: s9, 1 h
Method in brief: (§2)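 HepG2 or Caco-2 cells grown to 90% confluence in 75 cm2 flasks, trypsinized, sonicated in ice-cold PBS. S9 taken as the 9000g 20-min supernatant, protein by BCA. Incubated with 50 μM substrate and NADPH-generating system, pH 7.4 phosphate, 37 °C for 60 min. Stopped with ice-cold methanol, then centrifuged.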

[8] = Drug metabolism in S9 fractions (unknown origin) assessed as benzoic acid (6R,7S)-2,6,10-trihydroxy-1,3,11,12-tetramethoxy-6,7-dimethyl-5,6,7,8-tetrahydro-dibenzo[a,c]cycloocten-5-yl ester formation in presence of UDP-glucuronic acid by UFLC-DAD analysis; assay type: ADME, subcellular, S9 fraction
[9] = Drug metabolism in human liver microsomes assessed as Vmax for 2-O-demethylation; assay type: ADME, microsome
Method in brief: (§3)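 Pooled HLM at 0.4 mg/mL incubated 20 min at 37 °C with substrate at 2, 5, 10, 20, 50, 100, 200 μM. Buffer was 100 mM potassium phosphate pH 7.4 with an NADPH-generating system, methanol 1% (v/v) final, 3 min preincubation. Reaction stopped with ice-cold methanol; 2-O-demethylated metabolite read by UFLC-DAD. Apparent Km and Vmax from nonlinear regression; three experiments in duplicate.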

[10] = Drug metabolism in human liver microsomes assessed as Km for 2-O-demethylation; assay type: ADME, microsome; method in brief: as §3
[11] = molecular target: T2, Cytochrome P450 3A5; assay: Substrate activity at recombinant human CYP3A5 expressed in bactosomes assessed as intrinsic clearance by measuring ratio of Vmax/Km for 2-O-demethylation assessed per pmol protein; assay type: ADME; details: recombinant enzyme
Method in brief: (§4)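 Bactosome rhCYP3A4 (40 nM, 20 min) or rhCYP3A5 (20 nM, 5 min) incubated at 37 °C with substrate at 2–200 μM in 100 mM potassium phosphate pH 7.4 with NADPH-generating system, 1% methanol. Stopped with ice-cold methanol, demethylated metabolite quantified by UFLC-DAD. Km and Vmax from nonlinear regression; CLint = Vmax/Km. Three experiments in duplicate.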

[12] = molecular target: T1, Cytochrome P450 3A4; assay: Substrate activity at recombinant human CYP3A4 expressed in bactosomes assessed as intrinsic clearance by measuring ratio of Vmax/Km for 2-O-demethylation assessed per pmol protein; assay type: ADME; details: recombinant enzyme; method in brief: as §4
[13] = Drug metabolism in s9 fractions (unknown origin) assessed as benzoic acid (6R,7S)-2,6,10-trihydroxy-1,3,11,12-tetramethoxy-6,7-dimethyl-5,6,7,8-tetrahydro-dibenzo[a,c]cycloocten-5-yl ester formation in presence of 3'-phosphoadenosine-5'-phosphosulfate by UFLC-DAD analysis; assay type: ADME, subcellular, S9 fraction
[14] = molecular target: Cytochrome P450 3A5 (Homo sapiens, UniProt P20815, F210L); assay: Substrate activity at full length CYP3A5 F210L mutant (unknown origin) expressed in […] assessed as enzyme-mediated benzoic acid (6R,7S)-2,6,10-trihydroxy-1,3,11,12-tetramethoxy-6,7-dimethyl-5,6,7,8-tetrahydro-dibenzo[a,c]cycloocten-5-yl ester formation after 60 mins in presence of NADPH by UFLC-DAD analysis relative to wild type CYP3A5; assay type: ADME, cell-based; details: s9, 1 h; method in brief: as §1
[15] = molecular target: T2, Cytochrome P450 3A5; assay: Substrate activity at CYP3A5 in human Caco2 cell s9 fractions assessed as enzyme-mediated benzoic acid (6R,7S)-2,6,10-trihydroxy-1,3,11,12-tetramethoxy-6,7-dimethyl-5,6,7,8-tetrahydro-dibenzo[a,c]cycloocten-5-yl ester formation at 50 uM after 60 mins by LC-MS/MS analysis; assay type: ADME, S9 Fraction; details: s9, 1 h; method in brief: as §2
[16] = system: HepG2; assay: Cytotoxicity against human HepG2 cells at 300 uM by CCK-8 assay; assay type: cell-based; details: hepg2, 300 µM
Method in brief: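 HepG2 viability after exposure measured with CCK-8 kit. Cells grown in complete DMEM with 10% FCS.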

[17] = Drug metabolism in s9 fractions (unknown origin) assessed as benzoic acid (6R,7S)-2,6,10-trihydroxy-1,3,11,12-tetramethoxy-6,7-dimethyl-5,6,7,8-tetrahydro-dibenzo[a,c]cycloocten-5-yl ester formation in presence of S-adenosyl-L-methionine by UFLC-DAD analysis; assay type: ADME, subcellular, S9 fraction
[18] = substrate: COc1cc2c(c(OC)c1OC)-c1c(cc(O)c(OC)c1OC)C[C@H](C)[C@](C)(O)[C@H]2OC(=O)c1ccccc1; assay: Substrate activity at recombinant human CYP3A5 expressed in bactosomes assessed as Km for 2-O-demethylation after 5 mins by Eadie-Hofstee plot method; assay type: ADME
Method in brief: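 Bactosome rhCYP3A5 (20 nM, coexpressed with human NADPH-P450 reductase) incubated 5 min at 37 °C with substrate 2–200 μM in 100 mM potassium phosphate pH 7.4 with NADPH-generating system, final methanol 1%. Reaction stopped with ice-cold methanol. Metabolite measured by UFLC-DAD. Apparent Km from nonlinear regression, plotted as Eadie–Hofstee. Three independent experiments in duplicate, mean ± SD.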

T1 sequence (P08684 whole entry): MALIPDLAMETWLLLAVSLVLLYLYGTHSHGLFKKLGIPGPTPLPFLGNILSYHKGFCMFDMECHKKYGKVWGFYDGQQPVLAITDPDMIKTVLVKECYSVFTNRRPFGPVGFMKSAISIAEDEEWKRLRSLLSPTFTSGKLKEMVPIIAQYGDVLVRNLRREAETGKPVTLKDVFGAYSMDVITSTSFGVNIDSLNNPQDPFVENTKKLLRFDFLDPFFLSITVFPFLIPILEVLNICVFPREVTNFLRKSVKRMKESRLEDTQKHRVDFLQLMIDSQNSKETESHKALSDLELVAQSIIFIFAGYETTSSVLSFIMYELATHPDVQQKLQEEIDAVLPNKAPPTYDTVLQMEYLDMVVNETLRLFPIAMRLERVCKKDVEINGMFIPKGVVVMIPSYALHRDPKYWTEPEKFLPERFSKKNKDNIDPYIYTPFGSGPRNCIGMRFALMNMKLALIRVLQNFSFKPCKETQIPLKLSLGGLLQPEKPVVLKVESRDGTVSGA
Chain of Cytochrome P450 3A5 (Homo sapiens, UniProt P20815, F210L) (P20815 whole entry F210L): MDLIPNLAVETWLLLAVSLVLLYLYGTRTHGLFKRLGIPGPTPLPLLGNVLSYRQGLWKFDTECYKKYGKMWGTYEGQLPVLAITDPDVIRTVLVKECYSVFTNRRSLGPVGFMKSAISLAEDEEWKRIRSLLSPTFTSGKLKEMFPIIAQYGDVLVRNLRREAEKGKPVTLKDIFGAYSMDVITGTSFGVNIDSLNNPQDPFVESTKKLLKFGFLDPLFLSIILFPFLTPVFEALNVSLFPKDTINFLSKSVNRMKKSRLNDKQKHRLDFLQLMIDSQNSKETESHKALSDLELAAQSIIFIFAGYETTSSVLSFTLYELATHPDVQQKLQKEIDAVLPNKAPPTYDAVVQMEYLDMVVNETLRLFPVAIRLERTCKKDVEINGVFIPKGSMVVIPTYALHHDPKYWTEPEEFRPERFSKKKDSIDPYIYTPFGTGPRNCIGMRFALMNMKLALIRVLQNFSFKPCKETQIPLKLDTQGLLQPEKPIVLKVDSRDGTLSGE
Chain of Cytochrome P450 3A4 (Homo sapiens, UniProt P08684, L210F) (P08684 2-503 L210F limits assumed): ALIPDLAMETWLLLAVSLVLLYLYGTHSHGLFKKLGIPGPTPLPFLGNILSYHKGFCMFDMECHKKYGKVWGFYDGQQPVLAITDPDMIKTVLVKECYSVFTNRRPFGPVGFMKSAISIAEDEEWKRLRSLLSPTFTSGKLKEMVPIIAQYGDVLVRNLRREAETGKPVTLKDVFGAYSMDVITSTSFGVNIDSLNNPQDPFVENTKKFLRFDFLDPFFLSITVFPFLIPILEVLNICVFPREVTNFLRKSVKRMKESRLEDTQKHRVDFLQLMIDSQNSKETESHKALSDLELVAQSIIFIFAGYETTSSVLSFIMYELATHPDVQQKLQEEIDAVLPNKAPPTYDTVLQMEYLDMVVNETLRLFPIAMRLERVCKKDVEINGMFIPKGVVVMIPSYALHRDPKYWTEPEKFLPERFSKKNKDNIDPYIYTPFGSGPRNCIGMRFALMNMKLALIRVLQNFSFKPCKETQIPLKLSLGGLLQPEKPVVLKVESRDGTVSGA

Molecule	Drug metabolism [1]	Drug metabolism [2]	other results
COc1cc2c(c(OC)c1OC)-c1c(cc3c(c1OC)OCO3)C[C@H](C)[C@H](C)C2 [WUWEIZISU B]	Metabolite_Notdetected	Metabolite_Notdetected	
COc1cc2c(c(OC)c1OC)-c1c(cc(O)c(OC)c1OC)C[C@H](C)[C@](C)(O)[C@H]2OC(=O)c1ccccc1	1 to 3 pmol/min	>= 30 pmol/min	Drug metabolism [3]: Metabolite_Notdetected; fold change (FC) [4]: 2.6; microsomal CLint [5]: 50.2 µL/min/mg; Drug metabolism [6]: 23.2 to 159 pmol/min/mg; Drug metabolism [7]: Metabolite_Detected; Drug metabolism [8]: Metabolite_Notdetected; Vmax [9]: 248.5 pmol/min/mg; Km [10]: 4.95 µM; Ratio [11]: 10.7 µL/min/pmol; Ratio [12]: 0.46 µL/min/pmol; Drug metabolism [13]: Metabolite_Notdetected; fold change (FC) [14]: 2.1; Drug metabolism [15]: Metabolite_Detected; Activity [16]: Non-Toxic; Drug metabolism [17]: Metabolite_Notdetected
COc1c(O)cc2c(c1OC)-c1c(cc(O)c(OC)c1OC)C(O)[C@@H](C)[C@@H](C)C2 (stereo partly specified)	4 to 9 pmol/min	1 to 3 pmol/min	
COc1cc2c(c(OC)c1OC)-c1c(cc3c(c1OC)OCO3)C[C@H](C)[C@@](C)(O)C2O (stereo partly specified)	4 to 9 pmol/min	1 to 3 pmol/min	
COc1cc2c(c(O)c1OC)-c1c(cc(OC)c(OC)c1OC)C[C@H](C)[C@H](C)C2	10 to 15 pmol/min	4 to 9 pmol/min	
COc1cc2c(c(OC)c1OC)-c1c(cc3c(c1OC)OCO3)C(OC(=O)c1ccccc1)[C@](C)(O)[C@@H](C)C2 (stereo partly specified)	4 to 9 pmol/min	1 to 3 pmol/min	
C/C=C(/C)C(=O)OC1c2cc(OC)c(OC)c(OC)c2-c2c(cc3c(c2OC)OCO3)C[C@H](C)[C@@]1(C)O (stereo partly specified)	Metabolite_Notdetected	Metabolite_Notdetected	
COc1cc2c(c(OC)c1OC)-c1c(cc3c(c1OC)OCO3)C[C@H](C)[C@@](C)(O)C2OC(=O)c1ccccc1 (stereo partly specified)	Metabolite_Notdetected	Metabolite_Notdetected	
COc1c2c(cc3c1-c1c(cc4c(c1OC)OCO4)C[C@H](C)[C@H](C)C3)OCO2 [SCHISANDRIN C]	Metabolite_Notdetected	Metabolite_Notdetected	
COc1cc2c(c(OC)c1OC)-c1c(cc(OC)c(OC)c1OC)C[C@](C)(O)[C@@H](C)C2 [SCHIZANDRIN]	>= 30 pmol/min	1 to 3 pmol/min	
COc1cc2c(c(OC)c1OC)-c1c(cc(OC)c(OC)c1OC)C[C@H](C)[C@H](C)C2 [SCHISANDRIN A]	16 to 29 pmol/min	10 to 15 pmol/min	
COc1cc2c(c(OC)c1OC)-c1c(cc3c(c1OC)OCO3)C[C@H](C)[C@@](C)(O)C2 [BESIGOMSIN]	10 to 15 pmol/min	1 to 3 pmol/min	
B1			Km [18]: 5.9 µM; Vmax [18]: 6.34e-05 µmol/min
